Five molecules from article PMC11618456 (Nature Communications, 2024) can be followed below.

Data set [1] in a line: Metabolic stability in human liver microsomes. Format: in vitro ADME. The note with it: for Stability in HLM (% remaining) 30 min / Stability in HLM (% remaining) 60 min: 1 mg/mL HLM, 1 mM NADPH, 20 µM compound, mean ± SD. In a few lines:
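Incubations in 1× PBS held 1 mg/mL HLM, 1 mM NADPH and 20 µM test compound at 37 °C for up to 60 min. Remaining compound was quantified by UPLC-QTOFMS, n = 3 per time point.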

A short description of a further data set: Cytotoxicity MTT assay. Type of data set: cell-based. The note with it: human, A549 cells, CC50, half-cytotoxic concentration, 72 h, MTT; mean ± SD (n ≥ 3).
The test system of another data set is ABCB1. In words: Effect on ABCB1. Format: in vivo, mouse. The following applies: WT mice, 100 mg/kg po pretreatment, paclitaxel as substrate.
In data set [2] the test system is Fech-mut mice. As to the kind of experiment: EPP-associated phototoxicity in Fech-mut mice after light exposure. Type of data set: in vivo, mouse.
A short description of another data set: in vitro. The following applies: Fech-mut (BALB/c background), mouse, serum from Fech-mut mice treated with K31, oral, 100 mg/kg.
The nature of data set [3]: Pharmacokinetics in WT mice after oral treatment. Format: in vivo, mouse. The note with it: 100 mg/kg po, Fig. 1d.
Data set [4] deals with PPIX in serum of Fech-mut mice. As to the kind of experiment: PPIX distribution in serum of Fech-mut mice. Type of data set: in vivo, mouse. The following applies: 100 mg/kg po.
The subject of another data set is WT mice. In words: Sub-chronic study. The note with it: 100 mg/kg po, 23 days. Type of data set: in vivo, mouse. In a few lines:
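Male wild-type mice aged 8 weeks got vehicle or test compound 100 mg/kg orally for 23 days (n = 4 per group), weighed daily before dosing. On day 24, blood, liver, kidney and spleen were collected for organ/body weight ratios. Serum ALT, AST and ALP were measured by enzymatic kits, and liver histology was assessed.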

The next data set has as its target T1, ABCG2 (Mus musculus, UniProt Q7TMS5).
T1 sequence (Q7TMS5 1-657): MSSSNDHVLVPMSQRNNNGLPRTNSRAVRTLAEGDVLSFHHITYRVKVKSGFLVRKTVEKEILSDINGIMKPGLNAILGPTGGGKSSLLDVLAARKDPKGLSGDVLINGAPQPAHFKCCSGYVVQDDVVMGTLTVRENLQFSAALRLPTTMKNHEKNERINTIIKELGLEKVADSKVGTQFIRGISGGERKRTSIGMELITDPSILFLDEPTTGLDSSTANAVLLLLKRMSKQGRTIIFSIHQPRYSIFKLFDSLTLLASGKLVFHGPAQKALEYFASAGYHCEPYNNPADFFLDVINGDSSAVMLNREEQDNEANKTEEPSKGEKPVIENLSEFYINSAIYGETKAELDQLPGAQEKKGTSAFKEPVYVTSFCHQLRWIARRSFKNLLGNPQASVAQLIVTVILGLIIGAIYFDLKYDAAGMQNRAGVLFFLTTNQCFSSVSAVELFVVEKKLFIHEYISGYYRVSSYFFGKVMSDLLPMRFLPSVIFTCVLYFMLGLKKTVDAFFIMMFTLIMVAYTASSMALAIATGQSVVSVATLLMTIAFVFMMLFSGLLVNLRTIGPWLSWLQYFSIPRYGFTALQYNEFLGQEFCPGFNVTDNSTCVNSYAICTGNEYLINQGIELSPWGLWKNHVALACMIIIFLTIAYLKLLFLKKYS
In words: PPIX efflux from RBCs of Fech-mut mice. Type of data set: cell-based. The following applies: 10 µM, up to 3 h. In a few lines:
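Fech-mut mouse RBCs were cultured in phenol-red-free RPMI 1640 at 2 × 10^8 cells/well, 37 °C, gently shaken and light-protected, with or without 10 µM test compound for 1 or 3 h. Medium PPIX was read by fluorescence (ex 405 nm, em 630 nm) and expressed as % of RBC PPIX at time 0. n = 3 mice, duplicate incubations, mean ± SEM.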

For data set [5], the system named is Fech-mut mice. As to the kind of experiment: Safety after short-term treatment. Type of data set: in vivo, mouse. The note with it: 100 mg/kg po, 5 days.
The test system of a further data set is A549 cells. In words: Cytotoxicity MTT assay. Type of data set: cell-based. The following applies: Table 1.

Bounds are passed on as bounds.

In the case of `COc1ccc2c3c([nH]c2c1)[C@H](CC(C)C)N1C(=O)[C@H](CC(=O)NCc2ccccc2)NC(=O)[C@@H]1C3` [K33], in data set [1], the “Stability in HLM (% remaining) 30 min” value worked out at 37 ± 3 % remaining and the “Stability in HLM (% remaining) 60 min” value is on record as 18 ± 1 % remaining. The molecule also registered a CC50 at 72 h in the data set “Cytotoxicity MTT assay” of 31.1 ± 3.7 µM.
For `COc1ccc2c3c([nH]c2c1)[C@H](CC(C)C)N1C(=O)[C@H](CC(=O)NC(C)(C)C)NC(=O)[C@@H]1C3` [K3], in that order: 74 ± 25 % remaining, 60 ± 3 % remaining and 58.9 ± 5.3 µM.
As for `COc1ccc2c3c([nH]c2c1)[C@H](CC(C)C)N1C(=O)[C@H](CC(=O)N2CCCCC2)NC(=O)[C@@H]1C3` [K25], half-maximal cytotoxicity in the data set “Cytotoxicity MTT assay” (CC50 at 72 h) was put at 26.5 ± 2.5 µM.
Take `COc1ccc2c3c([nH]c2c1)[C@H](CC(C)C)N1C(=O)[C@H](CC(=O)NC(C)C)NC(=O)[C@@H]1C3` [K31]: the “inhibitory effect on ABCB1” value in the data set with ABCB1 is given as “no inhibitory effect”. Also, in the data set with Fech-mut mice [2] (100 mg/kg po days 1-4, then withdrawn, light continued days 5-8), the “withdrawal test: phototoxicity after K31 withdrawal” value is given as “recurrence of light-triggered phototoxicity was observed in the skin of Fech-mut mice from the second day of K31 withdrawal”. Moreover, the “oxidative stress and inflammation in the skin” value with Fech-mut mice [2] (100 mg/kg po, light exposure, once daily for 5 days) is “attenuated oxidative stress and inflammation”. Besides, the “light-triggered phototoxicity (gross appearance of the skin)” value in the data set with Fech-mut mice [2] (30 and 100 mg/kg po, once daily for 5 days, both sexes) is “significantly decreased”. Also, the “histological changes of skin (missing epidermis, damaged subepidermal collagen)” value in the data set with Fech-mut mice [2] (po pretreatment, light exposure, H&E, Sirius Red) was “prevented”. This molecule displayed a fraction unbound at 16 h in “in vitro” of 0.0585. Further, in data set [1], the “Stability in HLM (% remaining) 30 min” value is 65 ± 3 % remaining and the “Stability in HLM (% remaining) 60 min” value is listed as 49 ± 9 % remaining. Further, the “metabolic stability (in words)” value in [1] (incubation with human liver microsomes, Fig. 1c) is “significantly improved”. In addition, the “pharmacokinetic profile after oral treatment (in words)” value in data set [3] is given as “outstanding pharmacokinetic profiles”. The “PPIX in serum (in words)” value in [4] is “significant decrease”. Moreover, in the data set with WT mice, the “biomarkers of liver toxicity (ALT, AST, ALP) (in words)” value is “did not alter”; the “growth (body weight gain) (in words)” value is given as “did not alter”; the “ratios of organ (liver, kidney, and spleen) to body weight (in words)” value is “did not alter”. Moreover, the “PPIX release from the RBCs of Fech-mut mice (in words)” value on ABCG2 is recorded as “markedly decreased”. Moreover, in the data set on Fech-mut mice [5], the “PPIX levels in the liver (in words)” value is “did not alter”; the “liver damage, alanine aminotransaminase (in words)” value is “did not potentiate liver damage”; the “mean corpuscular hemoglobin in blood (in words)” value is recorded as “no significant impact”; the “total hemoglobin in blood (in words)” value is “no significant impact”. In addition, the “morphological changes in the liver and kidney” value with Fech-mut mice [5] (H&E) is reported as “did not cause morphological changes”. The CC50 at 72 h in “Cytotoxicity MTT assay” is more than 100 µM. For the same molecule, the “cytotoxicity compared with other Ko143 analogs” value in the data set with A549 cells was “less cytotoxic when compared to other Ko143 analogs”.
Regarding `COc1ccc2c3c([nH]c2c1)[C@H](CC(C)C)N1C(=O)[C@H](CC(=O)NC2CCCCC2)NC(=O)[C@@H]1C3` [K23], in data set [1], the “Stability in HLM (% remaining) 30 min” value turned out to be 45 ± 2 % remaining and the “Stability in HLM (% remaining) 60 min” value turned out to be 26 ± 2 % remaining. The CC50 at 72 h in “Cytotoxicity MTT assay” was 46.6 ± 0.9 µM.
